For experiment [1], the target named is Voltage-dependent calcium channel alpha2delta subunit (Sus scrofa, UniProt O77773). Kind of experiment: Displacement of [3H]gabapentin from calcium channel alpha2delta in pig cerebral cortex membrane after 30 mins. Type of experiment: cell membranes. A general note: In a radioligand displacement assay an active substance lowers the binding of a labelled ligand.

Experiment [2] concerns Rattus norvegicus. Kind of experiment: Antihyperalgesic effect in carrageenan-induced rat inflammatory pain model assessed as reversal of hyperalgesia at 30 mg/kg, po. Set-up: dose 30 mg/kg. Type of experiment: functional, organism-based. Put shortly: (§1)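 Rats received intraplantar carrageenan in the paw, and thermal hyperalgesia was allowed to form over 2 h, to a paw-withdrawal latency of 2.5 s. Test compound was then given orally. Reversal of hyperalgesia was read as the time to paw withdrawal.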

The test system of experiment [3] is Rattus norvegicus. Nature of the experiment: Analgesic activity in po dosed rat assessed as increase in number shocks received for 10 mins. Type of experiment: functional. As to conditions: read-out: MED. In short, it runs like this:
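Vogel conflict model: rats were dosed orally at different doses, then placed in a cage with a drinking tube that delivered a shock at each drink. The mean number of shocks per rat was counted over 10 min. The minimum effective dose was taken from significance versus vehicle (P <0.05).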

The subject of experiment [4] is Rattus norvegicus. Nature of the experiment: Antihyperalgesic effect in carrageenan-induced rat inflammatory pain model assessed as reversal of hyperalgesia at 1 to 30 mg/kg, po. In kind it is functional, organism-based. Put shortly: as §1
Experiment [5] relates to Rattus norvegicus. Kind of experiment: Antihyperalgesic effect in carrageenan-induced intrathecal dosed rat inflammatory pain model assessed as reversal of hyperalgesia. Type of experiment: functional, organism-based.

The structures appear in SMILES notation. The source made the active and inactive calls. No cut-off for these calls is given here.

A word on the IC50: it is the concentration that gives 50% inhibition.

Sequence of Voltage-dependent calcium channel alpha2delta subunit (O77773 whole entry): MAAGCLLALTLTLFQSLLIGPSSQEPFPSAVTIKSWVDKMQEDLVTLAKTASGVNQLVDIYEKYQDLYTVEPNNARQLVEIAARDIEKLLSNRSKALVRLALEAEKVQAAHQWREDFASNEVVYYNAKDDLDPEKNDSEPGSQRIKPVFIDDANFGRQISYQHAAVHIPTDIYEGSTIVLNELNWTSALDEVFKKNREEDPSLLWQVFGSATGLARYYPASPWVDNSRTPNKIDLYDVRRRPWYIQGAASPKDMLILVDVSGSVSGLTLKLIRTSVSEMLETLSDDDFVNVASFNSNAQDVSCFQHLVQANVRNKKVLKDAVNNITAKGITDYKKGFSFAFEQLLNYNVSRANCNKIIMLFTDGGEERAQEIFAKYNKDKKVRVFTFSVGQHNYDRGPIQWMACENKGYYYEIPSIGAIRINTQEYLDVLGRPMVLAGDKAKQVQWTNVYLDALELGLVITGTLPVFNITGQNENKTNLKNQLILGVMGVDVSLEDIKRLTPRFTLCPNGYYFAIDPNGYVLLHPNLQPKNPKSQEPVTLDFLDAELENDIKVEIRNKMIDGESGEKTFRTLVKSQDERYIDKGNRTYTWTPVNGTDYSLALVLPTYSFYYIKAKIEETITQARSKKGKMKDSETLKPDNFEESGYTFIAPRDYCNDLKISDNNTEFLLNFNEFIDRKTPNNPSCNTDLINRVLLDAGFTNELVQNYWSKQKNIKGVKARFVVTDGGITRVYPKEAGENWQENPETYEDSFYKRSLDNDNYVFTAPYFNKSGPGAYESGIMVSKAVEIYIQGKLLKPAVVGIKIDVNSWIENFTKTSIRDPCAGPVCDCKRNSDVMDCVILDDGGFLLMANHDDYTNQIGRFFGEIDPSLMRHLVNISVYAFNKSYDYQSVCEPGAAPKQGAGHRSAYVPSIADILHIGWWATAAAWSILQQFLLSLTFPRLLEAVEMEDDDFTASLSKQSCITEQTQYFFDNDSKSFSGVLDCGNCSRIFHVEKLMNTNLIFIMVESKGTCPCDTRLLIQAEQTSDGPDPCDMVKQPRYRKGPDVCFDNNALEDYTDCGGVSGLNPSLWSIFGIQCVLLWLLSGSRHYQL

Regarding `CC[C@@H]1CCC(CN)(CC(=O)O)C1` (stereo not given in full), the IC50 in experiment [1] is 53 nM. Turning to `C[C@@H]1CCC(CN)(CC(=O)O)C1` (stereo not given in full), the IC50 in experiment [1] is 88 nM. Consider `CC[C@H]1CCC(CN)(CC(=O)O)C1` (stereo not given in full), for which the half-inhibitory concentration (IC50) in experiment [1] came out at 706 nM. `CC1(C)CCC(CN)(CC(=O)O)C1` (stereo not given): the IC50 in experiment [1] was 3180 nM. `C[C@@H]1CC[C@@](CN)(CC(=O)O)C1`: in experiment [1], the IC50 amounted to 71 nM. The result with Rattus norvegicus [2] was Active. Besides, the minimal effective dose with Rattus norvegicus [3] is 30 mg/kg.

Take `C[C@@H]1CC[C@](CN)(CC(=O)O)C1`: in experiment [1], the IC50 amounted to 30 nM. Moreover, the outcome in the experiment on Rattus norvegicus [4] was inactive. In addition, the outcome in the experiment on Rattus norvegicus [5] was Active. Moreover, in the experiment with Rattus norvegicus [3], the minimal effective dose is 3 mg/kg. As to `CCC[C@@H]1CCC(CN)(CC(=O)O)C1` (stereo not given in full), the IC50 in experiment [1] is 29 nM.

Take `CC1CCC(CN)(CC(=O)O)C1` (mixture of isomers): in experiment [1], the IC50 was found to be 82 nM. Regarding `CC(C)(C)C1CCC(CN)(CC(=O)O)C1` (mixture of isomers), in experiment [1], the IC50 is above 10000 nM.

For the molecule `CCCC1CCC(CN)(CC(=O)O)C1` (mixture of isomers), in experiment [1], the IC50 is 69 nM. With `CC(C)CC1CCC(CN)(CC(=O)O)C1` (mixture of isomers), the IC50 in experiment [1] was found to be 760 nM.

Take `CCC1CCC(CN)(CC(=O)O)C1` (mixture of isomers): the IC50 in experiment [1] is 55 nM. Same read-out and setting: to `CCCCC1CCC(CN)(CC(=O)O)C1` (mixture of isomers) belongs 690 nM; to `NCC1(CC(=O)O)CCC(c2ccccc2)C1` (mixture of isomers), 5060 nM. For `NCC1(CC(=O)O)CCC(Cc2ccccc2)C1` (mixture of isomers), the IC50 in experiment [1] turned out to be 9280 nM. For `NCC1(CC(=O)O)CCC(CCc2ccccc2)C1` (mixture of isomers), the IC50 in experiment [1] was 6230 nM. For the molecule `CCC[C@H]1CCC(CN)(CC(=O)O)C1` (single isomer, unassigned), in experiment [1], the IC50 was found to be 1200 nM. The same measure, in the same setting: with `C[C@H]1CCC(CN)(CC(=O)O)C1` (single isomer, unassigned) the figure was 1300 nM. Take `NCC1(CC(=O)O)CCCC1` [GABABUTIN]: the IC50 in experiment [1] turned out to be 420 nM. Take `CC(C)C[C@H](CN)CC(=O)O` [PREGABALIN]: the minimal effective dose in the experiment on Rattus norvegicus [3] came to 10 mg/kg.
